Measured values taken from PubChem BioAssay.
Active and inactive are the calls of the source.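 How the source made its calls: active means growth inhibition above a set limit, 3 SD over mean compound inhibition, in both replicates (cut at about 43% in these data); inconclusive means above the limit in only one replicate; inactive means at or below the limit in both replicates.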

Test: Restrictive medium S. cerevisiae growth inhibition, OD615, pilot screen of yeast lifespan reduction project, restrictive growth control (AID 706);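 further: modified DeaD lifespan yeast strain shifted to restrictive glucose medium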
Details: OD615, 48 h, at 10 µM, active compounds read high
Method in brief: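 System: Engineered S. cerevisiae DeaD strain | Buffer or medium: Glucose-based CSMM-D restrictive medium | Schedule: 4 h pre-incubation, 48 h exposure at 30 °C | Technique: Optical density at 615 nm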

Structure (SMILES) | growth inhibition
O=C(CSc1ccccn1)c1ccc(F)cc1 | 17.6% (inactive)
O=C(CCn1c(=O)oc2ccccc21)NCc1ccc2c(c1)OCO2 | -19.9% (inactive)
COc1ccc(-n2c(=O)c3ccccc3n(CC(=O)NC3CCCC3)c2=O)c(OC)c1 | -22% (inactive)
O=C(Nc1ccc(F)cc1)C1CCCN(S(=O)(=O)c2cccc3cccnc23)C1 (configuration not stated) | -7.79% (inactive)
COc1ccc(CCNC(=O)CCn2c(=O)oc3ccccc32)cc1OC | -12.8% (inactive)
O=C(CCS(=O)(=O)c1cccc2nonc12)NCCc1ccccc1Cl | -9.76% (inactive)
Cc1ccc(S(=O)(=O)N(CC(=O)N2CCCC2)C2CCCCC2)cc1 | 10.9% (inactive)
Cc1ccc(N2C(=O)C(Cl)=C(NCCO)C2=O)c(C)c1 | -2.88% (inactive)
Cc1cccn2cc(-c3ccc(F)cc3)nc12 | 15.1% (inactive)
CSc1nc2ccc(NS(=O)(=O)c3ccc4c(c3)OCCO4)cc2s1 | 0.53% (inactive)
Cc1cc(Nc2ccc3c(c2)OCCO3)n2nc(C)nc2n1 | 11.4% (inactive)
O=C(COc1ccc(S(=O)(=O)NC2CCCCC2)cc1)Nc1ccc2c(c1)OCCO2 | 4.23% (inactive)
COc1ccc(OC)c2c1sc(=NC(=O)CN1C(=O)CCC1=O)n2C | 5.91% (inactive)
Cc1occc1C(=O)Nc1nnc(-c2ccncc2)s1 | 5.91% (inactive)
Cc1nnc(SCC(=O)Nc2ccc3c(c2)OCO3)o1 | -12% (inactive)
O=C(CSC1=NS(=O)(=O)c2ccccc21)Nc1ccccc1 | 96.9% (active)
CCOC(=O)Cc1csc(NC(=O)COc2ccc(N(C)S(=O)(=O)c3cccs3)cc2)n1 | -11.7% (inactive)
